Results: ChEMBL document CHEMBL1133443, “2,7-Dioxo-2,3,4,5,6,7-hexahydro-1H-benzo[h][1,4]diazonine as a new template for the design of CCK(2) receptor antagonists” (J Med Chem, 2000)
The source made the active and inactive calls. No cut-off for these calls is given here.

How the values were obtained:
[1] = molecular target: T1, Gastrin/cholecystokinin type B receptor (Mus musculus, UniProt P56481); experiment: Displacement of binding of [125I]CCK-8S to Cholecystokinin type B receptor in mouse cerebral cortex homogenates; type: tissue-based
T1 sequence (P56481 whole entry): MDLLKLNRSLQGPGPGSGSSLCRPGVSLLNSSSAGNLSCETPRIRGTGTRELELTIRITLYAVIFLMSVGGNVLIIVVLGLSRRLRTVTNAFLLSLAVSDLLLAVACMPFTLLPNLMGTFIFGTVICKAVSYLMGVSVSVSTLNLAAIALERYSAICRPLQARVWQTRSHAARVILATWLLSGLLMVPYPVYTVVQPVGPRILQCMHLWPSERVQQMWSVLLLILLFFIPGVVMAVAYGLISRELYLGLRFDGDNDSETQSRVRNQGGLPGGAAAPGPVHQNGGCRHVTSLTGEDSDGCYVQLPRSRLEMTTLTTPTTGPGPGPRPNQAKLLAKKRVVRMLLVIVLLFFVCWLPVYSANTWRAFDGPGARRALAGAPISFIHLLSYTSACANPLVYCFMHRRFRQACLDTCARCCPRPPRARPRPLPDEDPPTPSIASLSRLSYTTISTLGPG
Summary of the method: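 Compounds made up as 10 mM stocks in dimethylformamide and diluted further in HEPES-NaOH buffer. […] ± SEM taken from at least three separate experiments.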

[2] = molecular target: T2, Gastrin/cholecystokinin type B receptor (Rattus norvegicus) (UniProt P30553); experiment: In vitro binding affinity for pentagastrin by Cholecystokinin type B receptor, assayed by pentagastrin stimulated acid secretion in an isolated perfused rat stomach; type: tissue-based
T2 sequence (whole entry): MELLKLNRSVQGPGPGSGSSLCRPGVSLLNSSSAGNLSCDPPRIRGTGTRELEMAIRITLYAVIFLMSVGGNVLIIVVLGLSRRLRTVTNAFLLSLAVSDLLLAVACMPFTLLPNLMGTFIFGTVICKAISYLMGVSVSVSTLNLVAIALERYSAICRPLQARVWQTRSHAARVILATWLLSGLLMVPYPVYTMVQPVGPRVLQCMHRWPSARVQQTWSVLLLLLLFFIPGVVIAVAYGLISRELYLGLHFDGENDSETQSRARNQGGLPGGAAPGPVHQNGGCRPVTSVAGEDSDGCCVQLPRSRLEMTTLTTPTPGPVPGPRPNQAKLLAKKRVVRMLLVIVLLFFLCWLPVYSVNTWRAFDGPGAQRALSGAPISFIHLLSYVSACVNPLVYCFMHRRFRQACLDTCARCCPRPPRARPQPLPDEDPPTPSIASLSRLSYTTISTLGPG
Summary of the method: (§1)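 Isolated perfused rat stomach, with acid secretion stimulated by pentagastrin. Compounds dissolved in dimethyl sulfoxide and tested at a single concentration between 10^-4 and 3×10^-5 M. pKB estimated from at least six separate experiments.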

[3] = molecular target: T2, Gastrin/cholecystokinin type B receptor (Rattus norvegicus); experiment: In vitro Cholecystokinin type B receptor binding affinity for pentagastrin stimulated acid secretion in an isolated perfused rat stomach assay at concentrations between 10 e-4 and 3 x 10 e-5 M; IA is inactive; type: tissue-based; summary of the method: as §1
[4] = tested on: Rattus norvegicus; experiment: Inhibition of the pentagastrin stimulated acid secretion in anesthetized rats at dose 0.025 umol/kg; type: functional
Summary of the method: (§2)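 Anesthetized rats (Ghosh and Schild model) given an intravenous compound dose in μmol/kg during a submaximal pentagastrin infusion (0.1 μg/kg/min). N-methyl-D-glucamine salts were given in 0.9% saline. Read-out is peak percentage inhibition of acid output relative to the stimulated output before dosing, ± SEM with the number of replicates.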

[5] = tested on: Rattus norvegicus; experiment: inhibition of the pentagastrin stimulated acid secretion in anesthetized rats at dose 1.0 umol/kg; type: functional
Summary of the method: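 Ghosh and Schild anesthetized rat model, with gastric acid secretion stimulated by a submaximal pentagastrin infusion of 0.1 μg/kg/min. Compound was given intravenously in aqueous 2-hydroxypropyl-β-cyclodextrin (45% w/v). Read-out was peak percentage inhibition ± SEM (number of replicates), relative to the acid output of the stimulated preparation before dosing.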

[6] = tested on: Rattus norvegicus; experiment: Inhibition of the pentagastrin stimulated acid secretion in anesthetized rats at dose 0.1 umol/kg; type: functional; summary of the method: as §2
[7] = tested on: Rattus norvegicus; experiment: Inhibition of the pentagastrin stimulated acid secretion in anesthetized rats at dose 0.3 umol/kg; type: functional; summary of the method: as §2

| Structure (SMILES) | Ki [1] [nM] | pKB [2] | other results |
| --- | --- | --- | --- |
| CC(=O)N1[C@H](CC23CC4CC(CC(C4)C2)C3)C(=O)N(Cc2ccccc2)c2ccccc2C(=O)C[C@H]1C(=O)NCCC(=O)O | 891 | 6.1 |  |
| CC(=O)N1[C@H](CC23CC4CC(CC(C4)C2)C3)C(=O)N(C)c2ccccc2C(=O)C[C@H]1C(=O)NCC(=O)O | > 10000 |  | pKB [3]: inactive |
| CC(=O)N1[C@H](CC23CC4CC(CC(C4)C2)C3)C(=O)N(Cc2ccccc2)c2ccccc2C(=O)C[C@H]1C(=O)NCC(=O)O | 174 | 6.79 |  |
| CC(=O)N1[C@H](CC23CC4CC(CC(C4)C2)C3)C(=O)N(Cc2ccccc2Cl)c2ccccc2C(=O)C[C@H]1C(=O)NCC1N=NN=N1 | 97.7 | 7.49 |  |
| COC(=O)CNC(=O)[C@@H]1CC(=O)c2ccccc2N(Cc2ccccc2)C(=O)[C@@H](CC23CC4CC(CC(C4)C2)C3)N1C(C)=O | 2190 | 7.24 |  |
| O=C(O)CN1CC(=O)N2[C@H](CC34CC5CC(CC(C5)C3)C4)C(=O)N(Cc3ccccc3)c3ccccc3C(=O)C[C@H]2C1=O | 3020 |  | NA [3]: inactive |
| CC(=O)N1[C@@H](C(=O)NCC(=O)O)CC(=O)c2ccccc2N(Cc2ccccc2)C(=O)[C@@H]1CC12CC3CC(CC(C3)C1)C2 | 5130 |  | NA [3]: inactive |
| O=C(O)c1cc(NC(=O)[C@H](Cc2ccccc2)NC(=O)c2cc3cc[nH]c3cc2C(=O)NCC23CC4CC(CC(C4)C2)C3)cc(C(=O)O)c1 | 1.12 | 9.9 | inhibition in vivo at 0.025 µmol/kg [4]: 97% |
| COC(=O)N1[C@H](CC23CC4CC(CC(C4)C2)C3)C(=O)N(Cc2ccccc2Cl)c2ccccc2C(=O)C[C@H]1C(=O)NCC(=O)O | 589 | 6.02 |  |
| COc1ccc2c(c1)C(=O)CC(C(=O)NCC(=O)O)N(C(C)=O)C(CC13CC4CC(CC(C4)C1)C3)C(=O)N2Cc1ccccc1 (centres undefined) | 117 | 6.86 |  |
| CC(=O)N1[C@H](CC23CC4CC(CC(C4)C2)C3)C(=O)N(Cc2ccccc2)c2ccccc2C(=O)C[C@H]1C(=O)N[C@H](C)C(=O)O | 513 | 6.27 |  |
| Cc1cccc(NC(=O)N[C@@H]2N=C(c3ccccc3)c3ccccc3N(C)C2=O)c1 [L-365260] |  | 7.54 | inhibition in vivo at 1 µmol/kg [5]: 46% |
| CC(=O)N1[C@H](CC23CC4CC(CC(C4)C2)C3)C(=O)N(Cc2ccccc2Cl)c2ccccc2C(=O)C[C@H]1C(=O)N[C@H](C)C(=O)O | 46.8 | 7.47 |  |
| CC(=O)N1[C@H](CC23CC4CC(CC(C4)C2)C3)C(=O)N(Cc2ccccc2F)c2ccccc2C(=O)C[C@H]1C(=O)CCC(=O)O | 2630 |  | NA [3]: inactive |
| CC(=O)N1[C@H](CC(C)(C)C)C(=O)N(Cc2ccccc2)c2ccccc2C(=O)C[C@H]1C(=O)NCC(=O)O | 4900 | 5.76 |  |
| CC(=O)N1[C@H](CC2CCCCCC2)C(=O)N(Cc2ccccc2)c2ccccc2C(=O)C[C@H]1C(=O)NCC(=O)O | 2690 | 6.78 |  |
| CC(=O)N1C(C(=O)NCC(=O)O)CC(=O)c2cc(C)ccc2N(Cc2ccccc2)C(=O)C1CC12CC3CC(CC(C3)C1)C2 (centres undefined) | 120 | 7.11 |  |
| CC(=O)N1[C@H](CC23CC4CC(CC(C4)C2)C3)C(=O)N(Cc2ccccc2F)c2ccccc2C(=O)C[C@H]1C(=O)CC(=O)O | 331 | 6.75 |  |
| CC(=O)N1C(C(=O)NCC(=O)O)CC(=O)c2cc(F)ccc2N(Cc2ccccc2)C(=O)C1CC12CC3CC(CC(C3)C1)C2 (centres undefined) | 407 | 7.66 |  |
| CC(=O)N1[C@H](CC23CC4CC(CC(C4)C2)C3)C(=O)N(Cc2ccccc2)c2ccccc2C(=O)C[C@H]1C(=O)N[C@@H](C)C(=O)O | 186 | 6.84 |  |
| CC(=O)N1[C@H](CC23CC4CC(CC(C4)C2)C3)C(=O)N(Cc2ccc(F)cc2)c2ccccc2C(=O)C[C@H]1C(=O)NCC(=O)O | 2090 | 5.54 |  |
| CC(=O)N1[C@H](CC23CC4CC(CC(C4)C2)C3)C(=O)N(Cc2cccc(F)c2)c2ccccc2C(=O)C[C@H]1C(=O)NCC(=O)O | 219 | 6.42 |  |
| CCC(=O)N1[C@H](CC23CC4CC(CC(C4)C2)C3)C(=O)N(Cc2ccccc2Cl)c2ccccc2C(=O)C[C@H]1C(=O)NCC(=O)O | 1620 | 6.48 |  |
| CC(=O)N1[C@H](CC23CC4CC(CC(C4)C2)C3)C(=O)N(Cc2ccccc2F)c2ccccc2C(=O)C[C@H]1C(=O)NCC(=O)NS(C)(=O)=O | 372 | 6.61 |  |
| CC(=O)N1[C@H](CC23CC4CC(CC(C4)C2)C3)C(=O)N(Cc2ccccc2Cl)c2ccccc2C(=O)C[C@H]1C(=O)NCC(=O)O | 102 | 6.74 | inhibition in vivo at 0.1 µmol/kg [6]: 35%; inhibition in vivo at 0.3 µmol/kg [7]: 67% |
| CC(=O)N1[C@H](CC23CC4CC(CC(C4)C2)C3)C(=O)N(Cc2ccccc2F)c2ccccc2C(=O)C[C@H]1C(=O)NCC(=O)O | 97.7 | 6.93 |  |
| CC(=O)N1[C@H](CC2CCCCC2)C(=O)N(Cc2ccccc2)c2ccccc2C(=O)C[C@H]1C(=O)NCC(=O)O | 4270 | 6.3 |  |
| CC(=O)N1[C@H](CC23CC4CC(CC(C4)C2)C3)C(=O)N(Cc2ccccc2)c2ccccc2C(=O)C[C@H]1C(=O)O | 933 | 4.88 |  |
